Experiments:
[1] = folding enthalpy; higher = less favourable; fluorescence melt of hairpins on a sequencing array, two-state fit; conditions: sodium 0.088 M
Summary of the method: (§1)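 Two-state fits, bootstrapped, provided melting temperature and folding enthalpy from Cy3 fluorescence normalised to pre-quench Cy3 and to control constructs. Library hairpins with annealed Cy3 and quencher oligos were imaged on a sequenced MiSeq flow cell in 50 mM Na-HEPES pH 8.0, 25 mM NaCl, at 2.5 °C intervals up to 60 °C. Four replicates were combined with inverse-variance weighting. A 9.35 °C upward shift was applied to fitted temperatures to match UV melts.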

[2] = melting temperature; fluorescence melt of hairpins on a sequencing array, two-state fit, raised by 9.35 °C to match UV melts; conditions: sodium 0.088 M
Summary of the method: as §1

| Sequence | folding enthalpy [1] | Tm [2] |
| --- | --- | --- |
| GAAGCTGGAAACGGCTTC (((((.(....).))))) | -42.9 kcal/mol | 53.4 °C |
| GTCATTCCGAAAGGAGAC (((..(((....)))))) | -10.2 kcal/mol | 29.2 °C |
| GTTAGCGAAAGCTAAAAC ((((((....)))..))) | -13.2 kcal/mol | 33.4 °C |
| GGCTTCGAAAGAACAGCC ((((((....)))..))) | -29.7 kcal/mol | 43.1 °C |
| GGGATACGAAAGTAACCC (((.(((....))).))) | -31.1 kcal/mol | 51.7 °C |
| GATCCCCCGAGGGATC ((((((....)))))) | -34.6 kcal/mol | 62.1 °C |
| GAATGAGAAATCATTC ((((((....)))))) | -26.8 kcal/mol | 43 °C |
| GTTAGTGGAAACATTAAC ((((.((....)).)))) | -19.2 kcal/mol | 32.5 °C |
| GATCAATAGGTTGATC ((((((....)))))) | -34.3 kcal/mol | 45.1 °C |
| GGATGCGAAAGCAAGTCC ((((((....)))..))) | -13.7 kcal/mol | 35.5 °C |
| GAGTGTCCGAAAGGACTC (((..(((....)))))) | -8.71 kcal/mol | 31.9 °C |
| GATCTGACATCAGATC ((((((....)))))) | -33.5 kcal/mol | 48.3 °C |
| GCAAGGCGAAAGCAATGC (((..((....))..))) | -16 kcal/mol | 41.3 °C |
| GGGAGAGGAAACTTTCCC ((((.((....)).)))) | -27.3 kcal/mol | 42.1 °C |
| GTGTATGGAAACATATGC (..((((....))))..) | -24.1 kcal/mol | 30.7 °C |
| GCCTACGAAAGTATGGGC ((((((....)))..))) | -34.8 kcal/mol | 46.5 °C |
| GCTATGCGAAAGCCGAGC (((..((....))..))) | -19 kcal/mol | 39.4 °C |
| GACAAGACGAAAGTCGTC (((..(((....)))))) | -13.1 kcal/mol | 40.8 °C |
| GAATGCGAAAGCAAATTC ((((((....)))..))) | -18.9 kcal/mol | 33.6 °C |
| AAGTTGAAAAACTT (((((....))))) | -10.6 kcal/mol | 35.4 °C |
| GCATGGCCGAAAGGCTGC (((..(((....)))))) | -13.2 kcal/mol | 53.3 °C |
| GACTCCGAAAGGAAAGTC ((((((....)))..))) | -24.8 kcal/mol | 44.4 °C |
| GTTCTCGAAAGAGTAAC ((((((....))).))) | -18.5 kcal/mol | 34.9 °C |

| Sequence | folding enthalpy [1] | Tm [2] |
| --- | --- | --- |
| GTAAATCGAAAGATATAC (((.(((....))).))) | -12.1 kcal/mol | 29.7 °C |
| GAAATGGGAAACTATTTC (((((.(....).))))) | -23 kcal/mol | 33.7 °C |
| GGGTCCGAAAGGACTCCC ((((((....)))..))) | -11 kcal/mol | 50.6 °C |
| GATCTGAATCAGATC ((((((...)))))) | -34 kcal/mol | 44.7 °C |
| GGAGTTCCGAAAGGATCC (((..(((....)))))) | -12.8 kcal/mol | 31 °C |
| GTAATGGGAAACCACTAC (((.(((....))).))) | -15.9 kcal/mol | 27.6 °C |
| GATTCCCCGAAAGGGATC (((..(((....)))))) | -12.2 kcal/mol | 29.2 °C |
| GATCCGAATCCGGATC ((((((....)))))) | -38.5 kcal/mol | 55.8 °C |
| GCATCGCGAAAGCCATGC ((((.((....)).)))) | -35.7 kcal/mol | 56.3 °C |
| GGACTGACGAAAGTCTCC (((..(((....)))))) | -9.45 kcal/mol | 28.6 °C |
| GATCGATGGTCGATC ((((((...)))))) | -29.4 kcal/mol | 50.6 °C |
| GGCAGTCGAAAGACAGCC (((.(((....))).))) | -38.9 kcal/mol | 61.8 °C |
| GATAGCGAAAGCTTGATC ((((((....)))..))) | -8.2 kcal/mol | 25.1 °C |
| TCAATGAAAATTGA (((((....))))) | -9.78 kcal/mol | 25 °C |
| GCGTAGTGACGC ((((....)))) | -15.4 kcal/mol | 53.7 °C |
| GCGGACTCCGC ((((...)))) | -20.5 kcal/mol | 52 °C |
| GATGCGCCGAAAGGCATC (((..(((....)))))) | -12.4 kcal/mol | 31.4 °C |
| GGCGAAGGAAACTTCGTC (.(((((....))))).) | -35.7 kcal/mol | 53.1 °C |
| GGCTCCACGAAAGTGGCC (((..(((....)))))) | -11.8 kcal/mol | 37.6 °C |
| GGTCCCCGAAAGGGAACC (((.(((....))).))) | -37 kcal/mol | 53 °C |
| GCTGTGCGAAAGCTAAGC (((..((....))..))) | -21.4 kcal/mol | 53.1 °C |
| GGCACCGAAAGGTCAGCC ((((((....)))..))) | -24.2 kcal/mol | 49.2 °C |
| GTGCGTCGAAAGACTCAC (((.(((....))).))) | -40.2 kcal/mol | 49.6 °C |

| Sequence | folding enthalpy [1] | Tm [2] |
| --- | --- | --- |
| GACTATGGAAACATAGTC (((((((....))))))) | -46.8 kcal/mol | 54.5 °C |
| GCTCAGCGAAAGCTTTGC ((..(((....)))..)) | -14.4 kcal/mol | 38.6 °C |
| GGATAACGAAAGTTGTCC (((.(((....))).))) | -47.7 kcal/mol | 52.7 °C |
| GCTGAGCGAAAGCTGAGC (((.(((....))).))) | -40.4 kcal/mol | 55 °C |
| GGTAACACGAAAGTGACC (((..(((....)))))) | -17.1 kcal/mol | 37.1 °C |
| GCGGACGACCGC ((((....)))) | -24.6 kcal/mol | 53.8 °C |
| AGTGTGAAAACACT (((((....))))) | -19.5 kcal/mol | 49.7 °C |
| GGGGTGGGAAACCACTCC ((.((((....)))).)) | -35.1 kcal/mol | 54.6 °C |
| GCCTTTCGAAAGAATGGC (((.(((....))).))) | -42.6 kcal/mol | 53 °C |
| GTGTCCGAAAGGACCCAC ((((((....)))..))) | -8.57 kcal/mol | 38.5 °C |
| GTAGAAGGAAACTTCTAC (((((((....))))))) | -40 kcal/mol | 51.4 °C |
| GCCTGTGGAAACACAAGC ((.((((....)))).)) | -22.5 kcal/mol | 38.6 °C |
| GGTGTATCGAAAGATACC (((..(((....)))))) | -14.7 kcal/mol | 43.3 °C |
| GATCGGTCACCCGATC ((((((....)))))) | -31.4 kcal/mol | 56.4 °C |
| GGTCACTCGAAAGAGACC (((..(((....)))))) | -24.1 kcal/mol | 40.8 °C |
| GACGGCGGAAACACCGTC (((((.(....).))))) | -42.4 kcal/mol | 54 °C |
| GCGATGGGAAACCATCAC (.(((((....))))).) | -15.9 kcal/mol | 43.1 °C |
| GAGACCGAAAGGTGCTC ((((((....))).))) | -21.4 kcal/mol | 46.9 °C |
| GTATGTGGAAACGCATAC (((((.(....).))))) | -29.7 kcal/mol | 46.9 °C |
| GGACGTGGAAACGCGTTC (.(((.(....).))).) | -24.2 kcal/mol | 44.3 °C |
| GTGGAAGGAAACTCCCAC ((((.((....)).)))) | -36.2 kcal/mol | 38.6 °C |
| CGTCTCGGAAACGACACG (((.(((....))).))) | -31.2 kcal/mol | 35.5 °C |
| GGTGTTGGAAACAACGCC ((.((((....)))).)) | -36.1 kcal/mol | 57.3 °C |

| Sequence | folding enthalpy [1] | Tm [2] |
| --- | --- | --- |
| GGCAGCGAAAGCTACGCC ((((((....)))..))) | -20.5 kcal/mol | 53.5 °C |
| GATCACCGAAAGGTTATC (((.(((....))).))) | -27.7 kcal/mol | 40.4 °C |
| GCTGAGCGAAAGCTTTGC ((..(((....)))..)) | -19.1 kcal/mol | 47.9 °C |
| CGCCCGGAAACGGATGCG ((((((....)))..))) | -25 kcal/mol | 48.4 °C |
| GCGGCCAGCCGC ((((....)))) | -20.5 kcal/mol | 67.3 °C |
| GGAGAGCGAAAGCTTCC (((.(((....)))))) | -18.2 kcal/mol | 44.5 °C |
| GTCGTACGAAAGTATGAC (((.(((....))).))) | -41.9 kcal/mol | 54.3 °C |
| CGTCCGGAAACGGCTACG ((((((....)))..))) | -12.6 kcal/mol | 34 °C |
| GATCAGCGTCTGATC ((((((...)))))) | -38.8 kcal/mol | 49.9 °C |
| GTAGGCGAAAGCCTCTAC ((((((....)))..))) | -8.87 kcal/mol | 36.4 °C |
| GCAACGCGAAAGCGGAGC ((..(((....)))..)) | -24.5 kcal/mol | 63.9 °C |
| GCGGTGGGAAACCACCAC (.(((((....))))).) | -12.4 kcal/mol | 48.1 °C |
| GATCCGCTGCGGATC ((((((...)))))) | -48.3 kcal/mol | 57.5 °C |
| GTCCTCGAAAGAGGTGAC ((((((....)))..))) | -11.6 kcal/mol | 35.5 °C |
| GTTAAGGCGAAAGCCAAC (((..(((....)))))) | -11 kcal/mol | 32.8 °C |
| GGTTGCGGAAACGTGACC (((..((....))..))) | -32.2 kcal/mol | 48.8 °C |
| GCATTGCGAAAGCTCTGC (((..((....))..))) | -23.5 kcal/mol | 39.2 °C |
| GCGTGACACGC ((((...)))) | -22.1 kcal/mol | 56.8 °C |
| GCGGCGCGAAAGCCTCGC (((..((....))..))) | -18.6 kcal/mol | 55.8 °C |
| GATCATGCGATGATC ((((((...)))))) | -31.9 kcal/mol | 46.9 °C |
| GTTGAAGGAAACTTCAGC (.(((((....))))).) | -23 kcal/mol | 41.4 °C |
| GAAGTGGGAAACTGCTTC ((((..(....)..)))) | -26.1 kcal/mol | 39.6 °C |
| GGTGACGAAAGTCGGACC ((((((....)))..))) | -15.8 kcal/mol | 42.1 °C |

Source: the array DNA melting data of Ke et al. (doi:10.1101/2024.01.08.574731)
